MrgX1 PAM: human MrgX1 positive allosteric modulation, primary screen; Q96LB2; MrgX1-HEK293, Fluo-4 calcium flux, FDSS; active compounds read high; B-score at 10 µM; 310,000 tested, 0.63% active; AID 588675;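 active means plate-corrected calcium response at least 3 library SD above typical, normal starting fluorescence, not activating the receptor alone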;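 further: compound read alongside a low EC10 to EC30 dose of BAM8-22 agonist; peak minus trough fluorescence over baseline measured at the second addition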
Target sequence (Q96LB2 whole entry, looked up): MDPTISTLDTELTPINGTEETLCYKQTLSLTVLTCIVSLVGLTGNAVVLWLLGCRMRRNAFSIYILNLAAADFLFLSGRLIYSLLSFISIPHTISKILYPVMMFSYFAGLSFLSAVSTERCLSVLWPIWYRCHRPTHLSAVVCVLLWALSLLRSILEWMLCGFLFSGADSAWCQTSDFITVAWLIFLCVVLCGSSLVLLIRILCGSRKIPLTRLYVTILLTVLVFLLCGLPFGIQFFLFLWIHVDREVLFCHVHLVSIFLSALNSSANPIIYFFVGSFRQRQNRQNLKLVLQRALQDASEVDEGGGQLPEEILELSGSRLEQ
RGS4 pot: potentiators or activators of RGS4; HEK293 M3R/inducible RGS4, carbachol calcium flux Fluo4; active compounds read low; 310,000 tested, 0.92% active; B-score at 10 µM;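 active means B-score of the integrated calcium signal more than 4 SD below the library mean, with starting fluorescence not abnormally high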;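 further: negative B-score means reduced calcium response which marks RGS4 activation or potentiation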
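Assay system: Inducible-RGS4 HEK293 cells carrying M3 receptor | Schedule: Compound preincubation 20 min at room temperature before agonist | Signal: Kinetic calcium fluorescence imaging with Fluo4-AM dye, 2 µM | Read-out basis: B score from integrated fluorescence ratio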
MrgX1 antagonist: antagonists of human MrgX1 receptor | MRGX1-HEK293 calcium flux, Fluo-4, BAM8-22 antagonism; active compounds read low | B-score at 10 µM | Q96LB2 | AID 588676 | 310,000 tested, 1.3% active;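 active means calcium-response B-score plate-corrected more than 3 library SD below zero, starting fluorescence within 5 deviations, no agonist response on first addition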;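 further: peak minus trough fluorescence over baseline after final BAM8-22 challenge near maximal dose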
RGS4 inh: human RGS4 inhibition | P49798 | HEK293 M3R/RGS4 inducible, Fluo-4 calcium flux; active compounds read high; triggered by carbachol at its EC20 | AID 463165 | 310,000 tested, 0.45% active | B-score at 10 µM;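 active means B-score, a plate-corrected calcium signal, over three deviations above library mean, with baseline fluorescence within five deviations of library mean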;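 further: RGS4 expression induced by doxycycline in cells with stable M3 receptor; B-score is computed from the integrated fluorescence ratio over baseline after carbachol; higher B-score means a larger calcium signal and so more RGS4 inhibition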
Target sequence (P49798 whole entry, looked up): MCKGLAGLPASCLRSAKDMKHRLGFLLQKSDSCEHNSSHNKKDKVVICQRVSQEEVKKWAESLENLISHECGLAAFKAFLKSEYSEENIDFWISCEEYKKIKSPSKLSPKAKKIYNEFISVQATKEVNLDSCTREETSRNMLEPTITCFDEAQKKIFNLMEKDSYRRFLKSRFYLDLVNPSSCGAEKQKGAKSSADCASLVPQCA
MrgX1 ag: human MrgX1 receptor agonism, primary screen; MrgX1-HEK293 cells, Fluo-4 calcium fluorescence, agonist mode; active compounds read high; B-score at 10 µM; 310,000 tested, 0.44% active;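 active means calcium response B-score plate-corrected fluorescence ratio at least 3 library SD, with starting fluorescence B-score inside 5 SD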
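System: HEK293 cells stably expressing human MrgX1 receptor; Dosing: test compound in the initial addition of three; Schedule: overnight plating, then 30 min 37 °C plus 30 min room-temperature dye loading; Detection: kinetic calcium dye fluorescence, Fluo-4 NW; Controls: per-plate positive and negative controls for Z′ factor.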
RGS4 block valid: RGS4 inhibitor validation; 1,700 tested, 65% active; shares compounds with RGS4 inh; AID 492999; calcium response, % at 10 µM; HEK293 M3R/RGS4, carbachol calcium Fluo-4 fluorescence; carbachol added at its EC20; 0 = buffer wells, 100 = carbachol control;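 active means duplicate-averaged calcium response above the buffer-only control mean plus 5 SD of those controls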;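 further: integrated fluorescence ratio F max minus min over baseline F0; higher response in RGS4-induced cells means RGS4 inhibition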
M3R Ca ctr: non-induced cell nonspecific activity of RGS4 inhibitors. shares compounds with RGS4 inh. HEK293 M3R non-induced, carbachol calcium Fluo-4; submaximal (EC20) carbachol stimulus; buffer wells 0%, carbachol control wells 100%. activity (percent), % at 10 µM. 1,900 tested, 20% active; call rule not given here;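 further: RGS4 induction absent so cells express M3R without RGS4; higher means more calcium signal and flags a non-specific hit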
RGS4 inh ctr2: signal in non-induced cells without carbachol, RGS4 inhibitor counter-screen. shares compounds with RGS4 inh. HEK293 M3R/RGS4 non-induced, Fluo-4 calcium, no carbachol; normalised: buffer wells 0%, carbachol wells 100%. calcium response (agonist-mode artifact), % at 10 µM. 1,900 tested, 22% active. AID 493001;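 active means duplicate-averaged calcium rise in uninduced cells above buffer wells' mean plus 5 SD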
The depositor's hits bear a star. Shown are actives, neighbours in structure and some others; about 3.5% of the full set was active somewhere.

Results for CC(C)(C)c1nnc(NC(=O)c2cc(-c3ccccc3)nc3ccccc23)s1 ?
MrgX1 PAM: inactive; RGS4 pot: inactive; MrgX1 antagonist: inactive; RGS4 inh: inactive; MrgX1 ag: inactive

Results for CCOC(=O)c1cc(C#N)c(N2CCN(c3ccccn3)CC2)nc1-c1ccccc1 ?
MrgX1 PAM: inactive; RGS4 pot: inactive; MrgX1 antagonist: inactive; RGS4 inh: inactive; MrgX1 ag: inactive

Results for Cc1ccccc1N=C1NC(=O)/C(=C/c2cccnc2)S1 ?
MrgX1 PAM: inactive; RGS4 pot: inactive; MrgX1 antagonist: inactive; RGS4 inh: inactive; MrgX1 ag: inactive; M3R Ca ctr: 46%*; RGS4 inh ctr2: inactive

How did CCOc1ccc(-n2c(C)nc(O)c2N=Nc2ccccc2)cc1 do in these assays?
MrgX1 PAM: inactive; RGS4 pot: inactive; MrgX1 antagonist: inactive; RGS4 inh: inactive; MrgX1 ag: inactive

How did COc1cc(C(=O)NCCC(c2ccccc2)c2ccccc2)cc(OC)c1OC do in these assays?
MrgX1 PAM: inactive; RGS4 pot: inactive; MrgX1 antagonist: inactive; RGS4 inh: inactive; MrgX1 ag: inactive

What do the screens show for `CC(Nc1nc(-c2ccc(F)cc2)cs1)c1nc2cc(Cl)c(N3CCCCC3)cc2n1CCOCCO` (stereo unspecified)?
MrgX1 PAM: inactive; RGS4 pot: inactive; MrgX1 antagonist: inactive; RGS4 inh: inactive; MrgX1 ag: inactive; RGS4 block valid: inactive; M3R Ca ctr: inactive; RGS4 inh ctr2: inactive

How did COC(=O)c1c(NC(=O)CC2SC(N)=NC2=O)sc2c1CCC(C)C2 (stereo unspecified) do in these assays?
MrgX1 PAM: inactive; RGS4 pot: inactive; MrgX1 antagonist: inactive; RGS4 inh: inactive; MrgX1 ag: inactive; M3R Ca ctr: inactive; RGS4 inh ctr2: inactive

Results for Cn1cc(Cl)c(C(=O)NNC(=S)NC2CCCCC2)n1 ?
MrgX1 PAM: inactive; RGS4 pot: inactive; MrgX1 antagonist: inactive; RGS4 inh: 15*; MrgX1 ag: inactive; RGS4 block valid: 39%*; M3R Ca ctr: 50%*; RGS4 inh ctr2: inactive

Results for CCOC(=O)[C@@H]1[C@H]2COc3ccccc3[C@@H]2N2C(=O)N(c3cccc(Cl)c3)C(=O)[C@@]12C ?
MrgX1 PAM: inactive; RGS4 pot: inactive; MrgX1 antagonist: inactive; RGS4 inh: inactive; MrgX1 ag: inactive; RGS4 block valid: inactive; M3R Ca ctr: inactive; RGS4 inh ctr2: inactive

Results for CCOC(=O)[C@@H]1[C@H]2COc3cc(OC)ccc3[C@@H]2N2C(=O)N(c3cccc(Cl)c3)C(=O)[C@]12C ?
MrgX1 PAM: inactive; RGS4 pot: inactive; MrgX1 antagonist: inactive; RGS4 inh: inactive; MrgX1 ag: inactive; RGS4 block valid: inactive; M3R Ca ctr: inactive; RGS4 inh ctr2: inactive

How did COc1nc(N)nc(NC(=O)c2cccs2)c1N=O do in these assays?
MrgX1 PAM: inactive; RGS4 pot: inactive; MrgX1 antagonist: inactive; RGS4 inh: 8.1*; MrgX1 ag: inactive; RGS4 block valid: 16%*; M3R Ca ctr: inactive; RGS4 inh ctr2: inactive

How did O=C(Nc1ccc(S(=O)(=O)N2CCCC2)cc1)c1cc(F)c(F)cc1Cl do in these assays?
MrgX1 PAM: inactive; RGS4 pot: inactive; MrgX1 antagonist: inactive; RGS4 inh: inactive; MrgX1 ag: inactive

How did CCOc1ccc(S(=O)(=O)Nc2ccc(S(=O)(=O)N3CCCC3)cc2)cc1 do in these assays?
MrgX1 PAM: inactive; RGS4 pot: inactive; MrgX1 antagonist: inactive; RGS4 inh: inactive; MrgX1 ag: inactive

How did CCOC(=O)c1ccc(N2C(=O)c3n[nH]c(-c4ccco4)c3C2c2ccc([N+](=O)[O-])cc2)cc1 (stereo unspecified) do in these assays?
MrgX1 PAM: inactive; RGS4 pot: inactive; MrgX1 antagonist: inactive; RGS4 inh: inactive; MrgX1 ag: inactive; RGS4 block valid: inactive; M3R Ca ctr: inactive; RGS4 inh ctr2: inactive

Results for COc1cc(C(=O)Nc2cccc3cccnc23)cc(OC)c1OC ?
MrgX1 PAM: inactive; RGS4 pot: inactive; MrgX1 antagonist: inactive; RGS4 inh: inactive; MrgX1 ag: inactive; RGS4 block valid: inactive; M3R Ca ctr: inactive; RGS4 inh ctr2: inactive

How did CC1(C)CC(=O)c2c(O)cc(O)cc2O1 do in these assays?
MrgX1 PAM: inactive; RGS4 pot: inactive; MrgX1 antagonist: inactive; RGS4 inh: inactive; MrgX1 ag: inactive

What do the screens show for `CCOCCCNC(=O)/C(C#N)=C/c1cc(OC)c(O)c([N+](=O)[O-])c1`?
MrgX1 PAM: inactive; RGS4 pot: inactive; MrgX1 antagonist: inactive; RGS4 inh: inactive; MrgX1 ag: inactive

Results for COc1cccc(C(=O)NCC2(c3ccccc3)CCCC2)c1 ?
MrgX1 PAM: inactive; RGS4 pot: inactive; MrgX1 antagonist: inactive; RGS4 inh: inactive; MrgX1 ag: inactive

What do the screens show for `CC(C)Sc1cc(N2CCCC2)nc(-c2ccc(F)cc2)n1`?
MrgX1 PAM: inactive; RGS4 pot: inactive; MrgX1 antagonist: inactive; RGS4 inh: 9.2*; MrgX1 ag: inactive; RGS4 block valid: 26%*; M3R Ca ctr: inactive; RGS4 inh ctr2: inactive

Results for C=CCn1c(C)cc(C(=O)CSc2nnc(Cc3ccccc3)o2)c1C ?
MrgX1 PAM: inactive; RGS4 pot: inactive; MrgX1 antagonist: inactive; RGS4 inh: inactive; MrgX1 ag: inactive

Results for COc1ccc(CN2CCN(C(=O)c3ccco3)CC2)c(OC)c1OC ?
MrgX1 PAM: inactive; RGS4 pot: inactive; MrgX1 antagonist: inactive; RGS4 inh: inactive; MrgX1 ag: inactive

What do the screens show for `CC(C)N(C(=O)CS(=O)(=O)c1ccc(Cl)c(Cl)c1)C(C)C`?
MrgX1 PAM: inactive; RGS4 pot: inactive; MrgX1 antagonist: inactive; RGS4 inh: inactive; MrgX1 ag: inactive

High-throughput results (PubChem BioAssay)
